# Results taken from ChEMBL document CHEMBL3774382, “Design and synthesis of small molecule-sulfotyrosine mimetics that inhibit HIV-1 entry” (Bioorg Med Chem, 2016).
# What was measured:
# [1] = system: Human immunodeficiency virus 1; experiment: Antiviral activity against HIV1 CCR5-tropic strain YU2 infected in human 293T cells after 48 hrs by neutralization assay; format: functional, cell-based; conditions: Human immunodeficiency virus 1, isolate YU2, HEK-293T
# Summary of the method: (§1)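 Env-pseudotyped virus made by transfecting 293T cells with SG3denv plus an HIV-1 env plasmid. Medium changed at 24 h, supernatant harvested at 48 h, 0.45 μm filtered, stored at −80 °C. Two-fold serial inhibitor dilutions mixed with virus, then TZM-bl cells added. Incubated at 37 °C, 5% CO₂, fresh medium at 24 h. Luciferase read after lysis at 48 h post-infection. Single round. Tested up to 400 μM.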
# [2] = system: Human immunodeficiency virus 1; experiment: Antiviral activity against HIV1 JRCSF infected in human 293T cells after 48 hrs by neutralization assay; format: functional, cell-based; conditions: Human immunodeficiency virus 1, JRCSF ISOLATE, HEK-293T; summary of the method: as §1
# [3] = system: Human immunodeficiency virus 1; experiment: Antiviral activity against HIV1 CXCR4-tropic strain HxB2 infected in human 293T cells after 48 hrs by neutralization assay; format: functional, organism-based; conditions: Human immunodeficiency virus 1, HxB2, HEK-293T; summary of the method: as §1
# [4] = Cytotoxicity against human TZM-bl cells at 500 uM; format: cell-based
# [5] = system: Human immunodeficiency virus 1; experiment: Antiviral activity against HIV1 dual CXCR4/CCR5-tropic strain 89.6 infected in human 293T cells after 48 hrs by neutralization assay; format: functional, organism-based; conditions: Human immunodeficiency virus 1, 89.6, HEK-293T; summary of the method: as §1
# [6] = system: Human immunodeficiency virus 1; experiment: Antiviral activity against HIV1 NL4-3 infected in human 293T cells after 48 hrs by neutralization assay; format: functional, organism-based; conditions: Human immunodeficiency virus 1, NL4-3, HEK-293T; summary of the method: as §1
# [7] = system: 293T; experiment: Inhibition of envelope gp120 in CCR5-tropic HIV1 YU2 infected in human 293T cells assessed as dose reduction index ratio at 1: 10 at 1:10 inhibitor to CCR5 Nt sulfated peptide (2 to 18) by single round neutralization assay; format: cell-based; conditions: Human immunodeficiency virus type 1 (isolate YU2)
# Summary of the method: (§2)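 Single-round YU2 pseudovirus neutralization in TZM-bl cells with luciferase read-out. Virus treated with inhibitor alone, with sulfated CCR5 N-terminal peptide 2–18 alone, or with a constant-ratio mixture, two-fold serial dilutions starting near 30× the single-agent IC₅₀. The ratio approximates the ratio of single-agent IC₅₀s. Analysed by the Chou–Talalay method. DRI is IC₅₀ alone divided by IC₅₀ in combination. CI below 1, equal to 1 and above 1 mean synergy, additivity and antagonism.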
# [8] = system: 293T; experiment: Inhibition of envelope gp120 in CCR5-tropic HIV1 YU2 infected in human 293T cells assessed as combination index at 1: 10 at 1:10 inhibitor to CCR5 Nt sulfated peptide (2 to 18) by single round neutralization assay; format: cell-based; conditions: Human immunodeficiency virus type 1 (isolate YU2); summary of the method: as §2
# [9] = Cytotoxicity against human TZM-bl cells; format: cell-based; conditions: read-out: LC50 (the source's name)
# [10] = Therapeutic index, ratio of LC50 for human TZM-bl cells to IC50 for HIV1; format: cell-based; conditions: read-out: TI
# [11] = system: Human immunodeficiency virus 1; experiment: Antiviral activity against HIV1 JRCSF infected in human 293T cells after at 400 uM 48 hrs by neutralization assay; format: functional, cell-based, JRCSF ISOLATE; summary of the method: as §1
# [12] = system: Human immunodeficiency virus 1; experiment: Antiviral activity against HIV1 dual CXCR4/CCR5-tropic strain 89.6 infected in human 293T cells at 400 uM after 48 hrs by neutralization assay; format: functional, organism-based; summary of the method: as §1
# [13] = system: Human immunodeficiency virus 1; experiment: Antiviral activity against HIV1 CCR5-tropic strain YU2 infected in human 293T cells at 500 uM after 48 hrs by neutralization assay; format: functional, cell-based, isolate YU2
# [14] = system: Human immunodeficiency virus 1; experiment: Antiviral activity against HIV1 CCR5-tropic strain YU2 infected in human 293T cells at 400 uM after 48 hrs by neutralization assay; format: functional, cell-based, isolate YU2; summary of the method: as §1
# [15] = Cytotoxicity against human TZM-bl cells at 200 to 500 uM; format: cell-based
# [16] = Binding affinity to HIV immobilized envelop gp120 at 80 to 350 uM by surface plasmon resonance analysis; parameters: species or system Human immunodeficiency virus
SMILES,IC50 [1] [µM],IC50 [2] [µM],IC50 [3] [µM],IC50 [5] [µM],IC50 [6] [µM],also measured
O=C1/C(=N\Nc2cc(S(=O)(=O)O)cc3cc(S(=O)(=O)O)cc(S(=O)(=O)O)c23)C(c2ccccc2)=NN1c1nc(-c2ccccc2)cs1,148,35.5,29.3,,,
O=C1/C(=N\Nc2ccc(S(=O)(=O)O)cc2)C(c2ccccc2)=NN1c1nc(-c2ccccc2)cs1,,,,,,Activity [4]: Non-toxic
O=C1/C(=N\Nc2ccc3c(S(=O)(=O)O)cc(S(=O)(=O)O)cc3c2)C(c2ccccc2)=NN1c1nc(-c2ccc3c(c2)OCCO3)cs1,22.3,14.9,5.2,8.9,7.7,Ratio [7]: 1.2; CI [8]: 1.9; CC50 [9]: 70 µM; selectivity ratio [10]: < 10
COc1ccc(-c2csc(N3N=C(C)/C(=N/Nc4cc(S(=O)(=O)O)cc5cc(S(=O)(=O)O)cc(S(=O)(=O)O)c45)C3=O)n2)cc1,47.6,27,22.5,,,
CC1=NN(c2nc(-c3cccc(Cl)c3)cs2)C(=O)/C1=N/Nc1ccc(S(=O)(=O)O)cc1,432,,,,,
COc1ccc(-c2csc(N3N=C(C(F)(F)F)/C(=N/Nc4ccc5c(S(=O)(=O)O)cc(S(=O)(=O)O)cc5c4)C3=O)n2)cc1,298,,80,,104,IC50 [11]: Not Active; IC50 [12]: Not Active
COc1ccc(-c2csc(N3N=C(C)/C(=N\Nc4ccc(CS(=O)(=O)O)cc4)C3=O)n2)cc1,,,,,,IC50 [13]: Not Active
CC1=NN(c2nc(-c3ccccc3)cs2)C(=O)/C1=N\Nc1cc(S(=O)(=O)O)cc2cc(S(=O)(=O)O)cc(S(=O)(=O)O)c12,,47.6,36.8,,,IC50 [14]: Not Active; CC50 [9]: 200 µM; selectivity ratio [10]: < 10; Activity [15]: Toxic
CC1=NN(c2nc(-c3ccc(S(=O)(=O)O)cc3)cs2)C(=O)/C1=N/Nc1ccc(S(=O)(=O)O)cc1,,,,,,IC50 [13]: Not Active
CC1=NN(c2nc(-c3ccc(O)c(O)c3)cs2)C(=O)/C1=N/Nc1ccc(S(=O)(=O)O)cc1,512,,,,,
COc1ccc(OC)c(-c2csc(N3N=C(C)/C(=N\Nc4ccc(S(=O)(=O)O)cc4)C3=O)n2)c1,189,,,,,
CC1=NN(c2nc(-c3ccc(C(F)(F)F)cc3)cs2)C(=O)/C1=N/Nc1ccc(S(=O)(=O)O)cc1,139,,,,,
CC1=NN(c2nc(-c3ccc(OC(F)(F)F)cc3)cs2)C(=O)/C1=N/Nc1ccc(S(=O)(=O)O)cc1,400,,,,,
CN(C)c1ccc(-c2csc(N3N=C(c4ccccc4)/C(=N/Nc4ccc5c(S(=O)(=O)O)cc(S(=O)(=O)O)cc5c4)C3=O)n2)cc1,23.8,8,1.1,3.8,2.9,Ratio [7]: 1.2; CI [8]: 2.5; CC50 [9]: 330 µM; selectivity ratio [10]: 13
CC1=NN(c2nc(-c3ccc(C)cc3)cs2)C(=O)/C1=N\Nc1ccc(S(=O)(=O)O)cc1,126,,,,,
O=C1/C(=N\Nc2cc(S(=O)(=O)O)cc3cc(S(=O)(=O)O)cc(S(=O)(=O)O)c23)C(c2ccccc2)=NN1c1nc(-c2ccc(C(F)(F)F)cc2)cs1,80.6,30.8,28.9,,,
CC1=NN(c2nc(-c3ccc(C(F)(F)F)cc3)cs2)C(=O)/C1=N\Nc1cc(S(=O)(=O)O)cc2cc(S(=O)(=O)O)cc(S(=O)(=O)O)c12,91.9,26.1,19.7,,,
COCC1=NN(c2nc(-c3ccc(OC)cc3)cs2)C(=O)/C1=N\Nc1ccc2c(S(=O)(=O)O)cc(S(=O)(=O)O)cc2c1,74.9,36.2,10.1,22.3,15.6,
O=C1/C(=N\Nc2ccc3c(S(=O)(=O)O)cc(S(=O)(=O)O)cc3c2)C(c2ccccc2)=NN1c1nc(-c2nccs2)cs1,30.9,19.5,12,6.7,10.2,
COc1ccc(-c2csc(N3N=C(c4ccccc4)/C(=N/Nc4cc(S(=O)(=O)O)cc5cc(S(=O)(=O)O)cc(S(=O)(=O)O)c45)C3=O)n2)cc1,80.8,32.3,18.7,,,Activity [4]: Non-toxic; selectivity ratio [10]: > 30
O=C1/C(=N\Nc2ccc3c(S(=O)(=O)O)cc(S(=O)(=O)O)cc3c2)C(c2ccccc2)=NN1c1nc(-c2ccc(OC(F)(F)F)cc2)cs1,52.8,29.8,14.2,14.8,10.7,
COc1ccc(-c2csc(N3N=C(C)/C(=N/Nc4ccc5c(S(=O)(=O)O)cc(S(=O)(=O)O)cc5c4)C3=O)n2)cc1,53.8,22.1,8.1,9.2,7,Activity [4]: Non-toxic; selectivity ratio [10]: > 30
O=C1/C(=N\Nc2ccc3c(S(=O)(=O)O)cc(S(=O)(=O)O)cc3c2)C(c2ccccc2)=NN1c1nc(C(F)(F)F)cs1,27.9,5.8,6.8,2.4,6.3,CC50 [9]: 370 µM; selectivity ratio [10]: 13; Activity [15]: Toxic
COc1ccc(-c2csc(N3N=C(c4ccccc4)/C(=N/Nc4ccc5c(S(=O)(=O)O)cc(S(=O)(=O)O)cc5c4)C3=O)n2)cc1,24.7,10.2,7.5,3.2,5.8,Kd [16]: 80 µM; Ratio [7]: 1.3; CI [8]: 2.3; CC50 [9]: 200 µM; selectivity ratio [10]: 10; Activity [15]: Toxic
COc1ccc(-c2csc(N3N=C(COc4ccccc4)/C(=N/Nc4ccc5c(S(=O)(=O)O)cc(S(=O)(=O)O)cc5c4)C3=O)n2)cc1,62.4,24.1,9.4,14.6,11.2,
CC1=NN(c2nc(-c3ccccc3)cs2)C(=O)/C1=N\Nc1ccc2c(S(=O)(=O)O)cc(S(=O)(=O)O)cc2c1,137,64.8,51.1,101,33.1,
COc1ccc(OC)c(-c2csc(N3N=C(c4ccccc4)/C(=N/Nc4ccc5c(S(=O)(=O)O)cc(S(=O)(=O)O)cc5c4)C3=O)n2)c1,30.7,9.9,2.5,2.9,3.6,Activity [4]: Non-toxic; selectivity ratio [10]: 16
O=C1/C(=N\Nc2ccc3c(S(=O)(=O)O)cc(S(=O)(=O)O)cc3c2)C(c2ccccc2)=NN1c1nc(-c2ccccc2)cs1,43.7,30.7,3.6,8.4,7.1,Kd [16]: 350 µM
